Assay results taken from publication PMC12489099 (Nature Communications, 2025).

Tests used:
Type in all cases: biochemical
[1] = biological target: Wt-Tau441 (Homo sapiens, UniProt P10636); experiment: ThT fluorescence assay of Wt-Tau fibrillization
Method in brief: (§1)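 Lyophilized full-length Tau441 (wild-type or ΔK280) was diluted to 40 µM stock in 25 mM NaPi, 25 mM NaCl, 2.5 mM EDTA, pH 6.8, and used at 10 µM final with 25 µM ThT. Aggregation was started with 0.0625 µM heparin. Water-dissolved test compound was added at 50, 10 or 1 µM. Fluorescence was followed over time. Curves were fitted to a Boltzmann sigmoid and scaled to maximal control fluorescence; Wt-Tau relative F was taken at 30 h.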

[2] = biological target: Tau441-ΔK280 (Homo sapiens, UniProt P10636, DEL597-597); experiment: ThT fluorescence assay of Tau-ΔK280 fibrillization; conditions: both 5/1 and 1/1 ratios
Method in brief: as §1

[3] = biological target: Aβ1-42 (Homo sapiens, UniProt P05067); experiment: ThT fluorescence assay of Aβ1-42 fibrillization; conditions: compound/Aβ1-42 ratio 1/1
Sequence of Aβ1-42 (P05067 672-713): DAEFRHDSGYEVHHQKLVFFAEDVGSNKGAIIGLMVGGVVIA

SMILES | decrease of F versus Wt-Tau control ([1]; compound/Wt-Tau ratio 0.1/1) [%] | t1/2, change versus Wt-Tau control ([1]; compound/Wt-Tau ratio 1/1, N.A. = no aggregation) | inhibition of the aggregation of Wt-Tau (in words) ([1]; compound/Wt-Tau ratio 5/1, ThT) | inhibition of the aggregation of Tau-ΔK280 (in words) [2] | F, change versus Aβ1-42 control [3] [%]
CN(C)c1ccc2nc3ccc(=[N+](C)C)cc-3sc2c1 [MB, methylthioninium chloride] | 50 | +55% | complete inhibition | complete inhibition | –
Oc1ccc(/C=C/c2cc(O)cc(O)c2)cc1 [Resveratrol] | – | – | – | – | -78
